Assay outcomes: PubChem BioAssay, several laboratories
Sampled rows, rich in hits. Any-hit rate of the full collection: about 2%.
HIF act: HIF pathway transcriptional activation. U2OS HRE-luciferase reporter, luminescence; normalized: DMSO 0%, desferrioxamine 100%. 300,000 tested, 0.32% active. activation, % at 7.5 µM (by protocol);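 active means mean activation of at least 10% of the iron chelator positive control signal, with at least half of replicates also reaching 10%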
NR2E3 ag-1: agonists of human nuclear receptor NR2E3; Q9Y5X4; GST-NR2E3/biotin-RetCOR TR-FRET, 1536-well; inhibition of corepressor binding, % at 4.78 µM; 320,000 tested, 0.12% active; AID 2300;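 active means percent inhibition above the cutoff of mean plus 3 SD of all tested compounds, set per screening campaign, cut at about 20% in these data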;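 further: 0% = DMSO wells and 100% = biotin wells as full block of FRET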
Target sequence (Q9Y5X4 whole entry, looked up): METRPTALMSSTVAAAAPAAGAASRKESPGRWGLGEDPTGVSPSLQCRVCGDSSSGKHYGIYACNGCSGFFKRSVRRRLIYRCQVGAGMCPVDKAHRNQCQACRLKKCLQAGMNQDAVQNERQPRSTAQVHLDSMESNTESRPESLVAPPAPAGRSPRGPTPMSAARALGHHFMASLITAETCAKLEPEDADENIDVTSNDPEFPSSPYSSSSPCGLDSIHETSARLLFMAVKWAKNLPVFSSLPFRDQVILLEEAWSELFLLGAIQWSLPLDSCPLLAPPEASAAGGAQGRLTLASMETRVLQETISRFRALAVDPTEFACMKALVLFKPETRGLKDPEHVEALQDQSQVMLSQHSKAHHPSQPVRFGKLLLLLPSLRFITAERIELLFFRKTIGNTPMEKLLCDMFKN
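System: GST-tagged NR2E3 plus biotinylated RetCOR corepressor; Amount: 1.35 nM GST-tagged NR2E3 final; Dosing: single nominal compound dose of 4.8 µM; Schedule: 5 h incubation at 4 °C; Technique: TR-FRET with europium anti-GST and streptavidin-D2, 340 nm excitation; Controls: biotin wells as high control, 0.6% DMSO wells as low control.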
EBV LMP1 NFkB: reduces LMP1-driven NF-kappaB luciferase signal. AID 504558. LMP1-induced NF-kappaB luciferase reporter cells, luminescence. inhibition, % at 12.5 µM. 350,000 tested, 0.69% active; in the data active means inhibition above about 41%;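 further: 0% = neutral control wells and 100% = reference inhibitor control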
NR2E3 ag-2: activates human NR2E3 receptor; CHO-S Gal4-NCOR/VP16-NR2E3 two-hybrid, luciferase; Q9Y5X4; AID 602229; inhibition of corepressor binding, % at 3.98 µM; 360,000 tested, 0.35% active;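 active means inhibition above the mean of all tested compounds plus 3 SD, cut at about 70% in these data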;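 further: 0% = DMSO with NR2E3 transfected cells and 100% = cells lacking NR2E3 construct; higher means lower luciferase signal from less NR2E3 corepressor binding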
TROY signal inh: TROY signaling inhibition | Q293 LMP1-TROYcd NF-kB luciferase reporter, 4 h | inhibition, % at 10 µM | 360,000 tested, 0.98% active | AID 1347056;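 active means compounds whose plate-normalised and pattern-corrected inhibition of the luciferase reporter signal at the single screening dose is 50% or more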
NR2E3 ag confirm: confirmation of human NR2E3 agonists; 2,300 tested, 51% active; shares compounds with NR2E3 ag-2; inhibition, % at 3.98 µM; AID 624378; CHO-S mammalian two-hybrid NR2E3-NCOR, luciferase luminescence;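 active means average inhibition above a cutoff equal to the mean inhibition of all tested compounds plus one SD, cut at about 70% in these data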;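 further: 0% = DMSO in NR2E3 cells and 100% = DMSO in cells lacking NR2E3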
GAL4-VP16 luc: counter-screen for NR2E3 agonists: GAL4-VP16 reporter inhibitors | CHO-S GAL4-VP16 luciferase reporter, luminescence | inhibition, % at 3.98 µM | 2,300 tested, 29% active | shares compounds with NR2E3 ag-2;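 active means mean inhibition above a cutoff equal to the average over all tested compounds plus one standard deviation, cut at about 70% in these data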;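 further: luciferase from a UAS reporter driven by GAL4-VP16 transactivation; 0% = DMSO with VP16-transfected cells and 100% = DMSO with cells lacking VP16; higher means less reporter light so more repression of VP16 activity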
Active calls of the source: *.

`Cc1ccc(C=C2SC(=S)N(CCCC(=O)Nc3cccc(C(=O)O)c3)C2=O)cc1` gave NR2E3 ag-2 72.8*, TROY signal inh -42.0, NR2E3 ag confirm 32.1 and GAL4-VP16 luc 88.0*.
Screening Cc1ccccc1Oc1cc(NC(=O)CCCn2nc(C)c([N+](=O)[O-])c2C)cc([N+](=O)[O-])c1 returned HIF act -0.1, NR2E3 ag-1 -1.0, EBV LMP1 NFkB 10.4, NR2E3 ag-2 60.0, TROY signal inh 42.8, NR2E3 ag confirm 66.4 and GAL4-VP16 luc 41.1.
For O=C(CCn1c(=O)[nH]c2ccccc2c1=O)NCCSCc1ccccc1 the results were HIF act -0.3, NR2E3 ag-1 -0.6, EBV LMP1 NFkB 2.3, NR2E3 ag-2 -9.6 and TROY signal inh 3.5.
For O=C(OCC(=O)N(CCc1ccccc1)Cc1ccccc1)c1ccc(F)c(S(=O)(=O)N2CCOCC2)c1 the results were EBV LMP1 NFkB 5.2, NR2E3 ag-2 12.3 and TROY signal inh 1.7.
Screening O=S(=O)(Nc1ccc(S(=O)(=O)N2CCCC2)cc1)c1ccc(F)cc1F returned EBV LMP1 NFkB 4.0, NR2E3 ag-2 22.4 and TROY signal inh -4.0.
For COc1cc(-c2coc3c(C(=O)NCc4ccc(OC)c(OC)c4)cccc23)ccc1O the results were NR2E3 ag-2 52.8, TROY signal inh 66.5*, NR2E3 ag confirm 60.9 and GAL4-VP16 luc 30.0.
Screening CCc1cc(-c2nnn(CCC3COCCO3)c2CC)ccc1-c1cn(Cc2ccccc2)nn1 (stereo not drawn) returned EBV LMP1 NFkB -0.4, NR2E3 ag-2 75.8*, TROY signal inh 10.5, NR2E3 ag confirm 75.6* and GAL4-VP16 luc 66.4.
COCc1ccc(C(=O)NC2CCCc3c2cnn3-c2cc(C)cc(C)c2)s1 (stereo not drawn) was read as HIF act -1.2, EBV LMP1 NFkB 0.7, NR2E3 ag-2 60.1, TROY signal inh 20.2, NR2E3 ag confirm 48.9 and GAL4-VP16 luc 55.3.
`O=C(N/N=C/c1ccccc1Cl)c1ccncc1` gave HIF act -0.5, NR2E3 ag-1 -0.1, EBV LMP1 NFkB 1.9, NR2E3 ag-2 -7.3 and TROY signal inh -23.3.
For COc1ccc(C(=O)N/C(=C\c2ccccc2)C(=O)Nc2ccc(C(=O)NCC(=O)O)cc2)cc1 the results were HIF act 0.4, NR2E3 ag-1 -3.0, EBV LMP1 NFkB 6.5, NR2E3 ag-2 16.6 and TROY signal inh -9.1.
Screening COc1cc(C(=O)Cc2nc3ccccc3n2C)cc(OC)c1OC returned HIF act 0.0, NR2E3 ag-1 1.2, EBV LMP1 NFkB -2.8, NR2E3 ag-2 -8.4 and TROY signal inh 10.1.
Screening CN1OC[C@@H]2CN[C@H](c3ccc(-c4cccc(F)c4)cc3)C[C@@H]21 returned EBV LMP1 NFkB -14.1, NR2E3 ag-2 -40.1 and TROY signal inh 3.5.
Screening CCN(CC)CC(O)COCCC12CC3CC(CC(C3)C1)C2 (stereo not drawn) returned HIF act -0.1, NR2E3 ag-1 -2.3, EBV LMP1 NFkB 1.7, NR2E3 ag-2 13.3 and TROY signal inh -5.0.
Cc1nnsc1C(=O)NC1CCCc2c1cnn2-c1ccc(C(C)(C)C)cc1 (stereo not drawn) was read as HIF act 2.0, NR2E3 ag-1 -0.2, EBV LMP1 NFkB 14.3, NR2E3 ag-2 93.0*, TROY signal inh 22.0, NR2E3 ag confirm 78.2* and GAL4-VP16 luc 74.6*.
`CC(C)(C)c1ccc(-c2cnco2)cc1` gave HIF act -0.2, NR2E3 ag-1 1.6, EBV LMP1 NFkB -3.0, NR2E3 ag-2 3.7 and TROY signal inh 17.0.
For COc1ccc(CNC(=O)c2cccc3c(-c4ccc(F)c(F)c4)coc23)cc1OC the results were NR2E3 ag-2 60.7, TROY signal inh 45.1, NR2E3 ag confirm 79.5* and GAL4-VP16 luc 47.6.
`COc1ccc(-n2nc(C(=O)NCc3ccco3)c3c4ccccc4n(C)c3c2=O)cc1` gave HIF act -0.3, NR2E3 ag-1 -4.0, EBV LMP1 NFkB -1.1, NR2E3 ag-2 2.8 and TROY signal inh 7.7.
`CCN(c1ccccc1)S(=O)(=O)c1ccc(C(=O)Nc2ccncc2)cc1` gave HIF act -0.4, NR2E3 ag-1 -1.3, EBV LMP1 NFkB 6.8, NR2E3 ag-2 22.5 and TROY signal inh 14.0.
For Nc1nc(-c2ccccn2)nc(N)c1Cc1ccc(Cl)cc1Cl the results were HIF act 14.5*, NR2E3 ag-1 3.3, EBV LMP1 NFkB 11.6, NR2E3 ag-2 91.4*, TROY signal inh -29.9, NR2E3 ag confirm 100.1* and GAL4-VP16 luc 49.0.
`O=C(c1ccc(Cl)cc1)N1C2C=CC(C2)C1(C(F)(F)F)C(F)(F)F` (stereo not drawn) gave HIF act 0.0, NR2E3 ag-1 -1.2, EBV LMP1 NFkB 4.8, NR2E3 ag-2 -5.5 and TROY signal inh 10.5.
Screening Cc1cccc(-n2ncc3c2CCCC3NC(=O)C2(C(N)=O)CC2)c1C (stereo not drawn) returned HIF act 0.4, NR2E3 ag-1 -0.5, EBV LMP1 NFkB 11.1, NR2E3 ag-2 77.7*, TROY signal inh -7.0, NR2E3 ag confirm 77.5* and GAL4-VP16 luc 66.9.
`O=C(O)CSC1CC(=O)N(c2ccc(Cl)cc2)C1=O` (stereo not drawn) gave HIF act 0.1, NR2E3 ag-1 0.2, EBV LMP1 NFkB 4.9, NR2E3 ag-2 13.7 and TROY signal inh -11.1.
`C=CCn1c(SCc2ccc(C(=O)O)cc2)nc2sc(C)c(C)c2c1=O` gave HIF act -0.4, NR2E3 ag-1 4.1, EBV LMP1 NFkB -5.9, NR2E3 ag-2 -28.6 and TROY signal inh 38.7.
`COC(=O)c1ccc(NC(=O)CSc2nc3ccccc3c(=O)[nH]2)cc1` gave HIF act -0.5, NR2E3 ag-1 1.3, EBV LMP1 NFkB -15.5, NR2E3 ag-2 13.2 and TROY signal inh 10.7.
For c1cc2c(cc1-c1cnc3n1CCC3)OCCO2 the results were HIF act 0.2, NR2E3 ag-1 1.6, EBV LMP1 NFkB -12.3, NR2E3 ag-2 56.1, TROY signal inh -6.9, NR2E3 ag confirm 66.0 and GAL4-VP16 luc 2.6.
For COc1ccc(CNS(=O)(=O)c2ccc3c(c2)CC(C)N3C(=O)C2CC2)cc1 (stereo not drawn) the results were HIF act -0.1, NR2E3 ag-1 0.5, EBV LMP1 NFkB 4.6, NR2E3 ag-2 95.2*, TROY signal inh 2.2, NR2E3 ag confirm 89.3* and GAL4-VP16 luc 75.2*.
`Cc1ccc(Cl)cc1N1CCN(C(=O)C2CCN(S(=O)(=O)c3cccnc3)CC2)CC1` gave HIF act -0.3, NR2E3 ag-1 -0.4, EBV LMP1 NFkB 13.0, NR2E3 ag-2 52.0, TROY signal inh 4.0, NR2E3 ag confirm 53.0 and GAL4-VP16 luc 39.7.
Screening Cn1c(=O)c(C#N)c(-c2ccc(F)cc2)c2cc(C(=O)c3cc(Cl)cc(Cl)c3O)cnc21 returned HIF act -0.5, NR2E3 ag-1 -1.4, EBV LMP1 NFkB 3.6, NR2E3 ag-2 93.8*, TROY signal inh 67.1*, NR2E3 ag confirm 100.3* and GAL4-VP16 luc 94.2*.
For Cc1ccc(C(=O)Nc2cccc(C(=O)NCc3ccco3)c2)cc1 the results were HIF act 1.1, NR2E3 ag-1 -0.3, EBV LMP1 NFkB -46.0, NR2E3 ag-2 55.8, TROY signal inh -38.5, NR2E3 ag confirm 18.7 and GAL4-VP16 luc -4.0.
For CCOc1ccccc1CNS(=O)(=O)c1ccc(-c2cnc(C3CC3)o2)cc1 the results were HIF act -0.8, NR2E3 ag-1 -4.1, EBV LMP1 NFkB 29.9, NR2E3 ag-2 84.9*, TROY signal inh 56.3*, NR2E3 ag confirm 69.5 and GAL4-VP16 luc 54.2.
